# Measurements from different studies.
# Lines come from different studies, so protocols differ.
# Mode: inhibitor
# MET: Hepatocyte growth factor receptor (MET, Homo sapiens, UniProt P08581)
SMILES,target,assay,conditions,inhibition
CNC(=O)c1cc2c(Oc3ccc(NC(=O)C4(C(=O)Nc5ccc(F)cc5)CC4)cc3)ccnc2cc1OC,"Hepatocyte growth factor receptor (MET, Homo sapiens, UniProt P08581, M1250T)","enzyme activity, radiometric",1 µM,99%
CN(C)C1CCN(CC#Cc2nn(C3CCCC3)c3nc(NCc4ccccc4)ncc23)C1 (centres unmarked),MET,"enzyme activity, FRET",0.1 µM,6%
CNC(=O)c1cc(Oc2ccc(NC(=O)Nc3ccc(Cl)c(C(F)(F)F)c3)cc2)ccn1,MET,enzyme activity,10 µM,-13%
CSc1nc(C)c(-c2ccnc(Nc3ccc(N4CCOCC4)cc3)c2)[nH]1,MET,cell-free assay,10 µM,28.2%
C=CC(=O)Nc1cc(Nc2nccc(Nc3cc(Cl)c(F)cc3C(C)(C)O)n2)c(OC)cc1N1CC[C@@H](N(C)C)C1,MET,enzyme activity,1 µM,30%
CN1CC(Oc2cnc(C#N)cc2-c2ccn3nc(NC(=O)C4CC4)cc3c2)C1,MET,enzyme activity,1 µM,-19%
CCCS(=O)(=O)Nc1ccc(F)c(C(=O)c2c[nH]c3ncc(-c4ccc(Cl)cc4)cc23)c1F,MET,enzyme activity,1 µM,< 20%
COc1cc2ncnc(Nc3ccc(Oc4ccccc4)c(C)c3C)c2cc1OC,MET,enzyme activity,1 µM,8%
CC/C(=N\NC(=O)NCc1cccc(O)c1)c1ccc(O)c(C)c1O,MET,enzyme activity,0.1 µM,1.1%
CS(=O)(=O)Nc1cccc(-c2csc(NC(=O)CSc3nc4nccnc4c(=O)n3CCc3ccccc3)n2)c1,MET,enzyme activity,10 µM,1%
COc1cc2ncnc(Nc3ccc(Oc4ccccc4)cc3C)c2cc1OC,MET,enzyme activity,1 µM,-1%
